In ChEMBL document CHEMBL1138512, “A class of 2,4-bisanilinopyrimidine Aurora A inhibitors with unusually high selectivity against Aurora B” (J Med Chem, 2009):
Values belong to the compound of their own block, whether it stands above or below them.

Columns and labels:
Aurora kinase A [1] = biological target: T1, Aurora kinase A (Homo sapiens, UniProt O14965); experiment: Inhibition of N-terminal flag-tagged Aurora A expressed in Escherichia coli BL21-DE3 by ELISA
T1 sequence (O14965 whole entry): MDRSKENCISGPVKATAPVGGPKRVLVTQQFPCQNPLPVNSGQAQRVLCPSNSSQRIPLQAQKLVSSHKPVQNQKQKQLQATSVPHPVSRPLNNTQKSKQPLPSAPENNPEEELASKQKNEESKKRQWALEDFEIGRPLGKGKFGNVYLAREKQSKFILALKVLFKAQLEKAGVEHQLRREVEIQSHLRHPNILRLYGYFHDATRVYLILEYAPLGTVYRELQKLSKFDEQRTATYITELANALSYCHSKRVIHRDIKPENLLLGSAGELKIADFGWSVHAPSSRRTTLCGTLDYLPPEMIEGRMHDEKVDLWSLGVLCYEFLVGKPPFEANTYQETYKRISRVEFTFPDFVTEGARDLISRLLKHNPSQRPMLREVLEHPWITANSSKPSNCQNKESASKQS

Aurora kinase B [2] = biological target: T2, Aurora kinase B (Homo sapiens, UniProt Q96GD4); experiment: Inhibition of Aurora B in human HT29 cells assessed as complete loss of phospho-histone H3 staining by immunofluorescence assay; format: cell-based, HT-29
Outline: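 Immunofluorescence for phospho-S10 histone H3 in HCT116 or HT29 cells, scored visually. Value taken as the lowest inhibitor concentration giving complete loss of staining, so it lies above the IC50. Units µM.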

Aurora kinase A [3] = biological target: Aurora kinase A (Homo sapiens, UniProt O14965, T217E); experiment: Inhibition of N-terminal flag-tagged Aurora A T217E mutant expressed in Escherichia coli BL21-DE3
Aurora kinase B [4] = biological target: Aurora kinase B (Homo sapiens, UniProt Q96GD4, E161T); experiment: Inhibition of N-terminal flag-tagged Aurora B E161T mutant expressed in Escherichia coli BL21-DE3
Aurora kinase B [5] = biological target: T2, Aurora kinase B; experiment: Inhibition of N-terminal flag-tagged Aurora B expressed in Escherichia coli BL21-DE3 by ELISA
[6] = biological target: T3, Cyclin-dependent kinase 2 (Homo sapiens, UniProt P24941); experiment: Inhibition of CDK2/cyclin A
HCT-116 = experiment: Antiproliferative activity against human HCT116 cells after 4 days by celltiter assay; format: functional, cell-based; conditions: HCT-116, 96 h
Aurora kinase A [7] = biological target: T1, Aurora kinase A; experiment: Inhibition of Aurora A in human HCT116 cells assessed as complete loss of phospho-Aurora A staining in centrosomes by immunofluorescence assay; format: cell-based, HCT-116
HT-29 = experiment: Antiproliferative activity against human HT-29 cells after 4 days by celltiter assay; format: functional, cell-based; conditions: HT-29, 96 h
Aurora kinase B [8] = biological target: T2, Aurora kinase B; experiment: Inhibition of Aurora B in human HCT116 cells assessed as complete loss of phospho-histone H3 staining by immunofluorescence assay
[9] = biological target: Fibroblast growth factor receptor 3 (Homo sapiens) (UniProt P22607); experiment: Inhibition of human FGFR3 at 1 uM assessed as residual enzyme activity
[10] = biological target: RAF proto-oncogene serine/threonine-protein kinase (Homo sapiens) (UniProt P04049); experiment: Inhibition of human c-RAF at 1 uM assessed as residual enzyme activity
[11] = biological target: Casein kinase II (Homo sapiens) (UniProt P67870+P68400+P19784); experiment: Inhibition of human CK2 at 1 uM assessed as residual enzyme activity; format: protein-complex assay
[12] = biological target: Cyclin-dependent kinase 1/cyclin B1 (Homo sapiens) (UniProt P06493+P14635); experiment: Inhibition of human CDK1/cyclin B at 1 uM assessed as residual enzyme activity
[13] = biological target: Proto-oncogene tyrosine-protein kinase receptor Ret (Homo sapiens) (UniProt P07949); experiment: Inhibition of human Ret at 1 uM assessed as residual enzyme activity
[14] = biological target: Glycogen synthase kinase-3 beta (Homo sapiens) (UniProt P49841); experiment: Inhibition of human GSK3-beta at 1 uM assessed as residual enzyme activity
[15] = biological target: Tyrosine-protein kinase ABL1 (Mus musculus) (UniProt P00520); experiment: Inhibition of mouse ABL at 1 uM assessed as residual enzyme activity
[16] = biological target: T3, Cyclin-dependent kinase 2; experiment: Inhibition of human CDK2/cyclin E at 1 uM assessed as residual enzyme activity
[17] = biological target: Tyrosine-protein kinase receptor UFO (Homo sapiens) (UniProt P30530); experiment: Inhibition of human Axl at 1 uM assessed as residual enzyme activity
[18] = biological target: Epidermal growth factor receptor (Homo sapiens) (UniProt P00533); experiment: Inhibition of human EGFR at 1 uM assessed as residual enzyme activity
[19] = biological target: Platelet-derived growth factor receptor beta (Homo sapiens) (UniProt P09619); experiment: Inhibition of human PDGFRbeta at 1 uM assessed as residual enzyme activity
[20] = biological target: RAC-beta serine/threonine-protein kinase (Homo sapiens) (UniProt P31751); experiment: Inhibition of human PKBbeta at 1 uM assessed as residual enzyme activity
[21] = biological target: Tyrosine-protein kinase ZAP-70 (Homo sapiens) (UniProt P43403); experiment: Inhibition of human ZAP-70 at 1 uM assessed as residual enzyme activity
[22] = biological target: Hepatocyte growth factor receptor (Homo sapiens) (UniProt P08581); experiment: Inhibition of human Met at 1 uM assessed as residual enzyme activity
[23] = biological target: Tyrosine-protein kinase ABL2 (Mus musculus) (UniProt Q4JIM5); experiment: Inhibition of mouse ARG at 1 uM assessed as residual enzyme activity
Homo sapiens = species: Homo sapiens; experiment: Inhibition of human PKA at 1 uM assessed as residual enzyme activity
[24] = biological target: Receptor-type tyrosine-protein kinase FLT3 (Homo sapiens) (UniProt P36888); experiment: Inhibition of human Flt3 at 1 uM assessed as residual enzyme activity
[25] = biological target: Proto-oncogene tyrosine-protein kinase Src (Homo sapiens) (UniProt P12931); experiment: Inhibition of human c-SRC at 1 uM assessed as residual enzyme activity
[26] = biological target: Tyrosine-protein kinase CSK (Homo sapiens) (UniProt P41240); experiment: Inhibition of human CSK at 1 uM assessed as residual enzyme activity
[27] = biological target: BDNF/NT-3 growth factors receptor (Homo sapiens) (UniProt Q16620); experiment: Inhibition of human TrkB at 1 uM assessed as residual enzyme activity
[28] = biological target: Aurora kinase A (Homo sapiens) (UniProt O14965); experiment: Inhibition of human Aurora A at 1 uM assessed as residual enzyme activity
[29] = biological target: Mitogen-activated protein kinase 8 (Homo sapiens) (UniProt P45983); experiment: Inhibition of human JNK1alpha1 at 1 uM assessed as residual enzyme activity
[30] = biological target: Ribosomal protein S6 kinase beta-1 (Homo sapiens) (UniProt P23443); experiment: Inhibition of human p70S6K at 1 uM assessed as residual enzyme activity
[31] = biological target: Insulin receptor (Homo sapiens) (UniProt P06213); experiment: Inhibition of human insulin receptor at 1 uM assessed as residual enzyme activity
[32] = biological target: RAC-alpha serine/threonine-protein kinase (Homo sapiens) (UniProt P31749); experiment: Inhibition of human PKBalpha at 1 uM assessed as residual enzyme activity
[33] = biological target: Tyrosine-protein kinase Lck (Homo sapiens) (UniProt P06239); experiment: Inhibition of human Lck at 1 uM assessed as residual enzyme activity
[34] = biological target: Ephrin type-B receptor 2 (Homo sapiens) (UniProt P29323); experiment: Inhibition of human EphB2 at 1 uM assessed as residual enzyme activity
[35] = biological target: Dual specificity mitogen-activated protein kinase kinase 1 (Homo sapiens) (UniProt Q02750); experiment: Inhibition of human MEK1 at 1 uM assessed as residual enzyme activity
[36] = biological target: RAC-gamma serine/threonine-protein kinase (Homo sapiens) (UniProt Q9Y243); experiment: Inhibition of human PKBgamma at 1 uM assessed as residual enzyme activity
[37] = biological target: Serine/threonine-protein kinase Chk1 (Homo sapiens) (UniProt O14757); experiment: Inhibition of human CHK1 at 1 uM assessed as residual enzyme activity

T2 sequence (Q96GD4 whole entry): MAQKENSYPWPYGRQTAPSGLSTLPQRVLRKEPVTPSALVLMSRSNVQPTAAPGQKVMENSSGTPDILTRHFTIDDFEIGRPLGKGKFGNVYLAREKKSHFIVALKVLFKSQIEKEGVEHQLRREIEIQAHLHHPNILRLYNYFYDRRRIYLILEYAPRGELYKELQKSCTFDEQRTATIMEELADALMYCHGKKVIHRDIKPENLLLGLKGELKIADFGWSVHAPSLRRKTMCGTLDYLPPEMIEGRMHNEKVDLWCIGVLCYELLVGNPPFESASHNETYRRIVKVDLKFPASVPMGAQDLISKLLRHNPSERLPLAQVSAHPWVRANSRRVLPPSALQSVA
Sequence of Ephrin type-B receptor 2 (Homo sapiens) (P29323 whole entry): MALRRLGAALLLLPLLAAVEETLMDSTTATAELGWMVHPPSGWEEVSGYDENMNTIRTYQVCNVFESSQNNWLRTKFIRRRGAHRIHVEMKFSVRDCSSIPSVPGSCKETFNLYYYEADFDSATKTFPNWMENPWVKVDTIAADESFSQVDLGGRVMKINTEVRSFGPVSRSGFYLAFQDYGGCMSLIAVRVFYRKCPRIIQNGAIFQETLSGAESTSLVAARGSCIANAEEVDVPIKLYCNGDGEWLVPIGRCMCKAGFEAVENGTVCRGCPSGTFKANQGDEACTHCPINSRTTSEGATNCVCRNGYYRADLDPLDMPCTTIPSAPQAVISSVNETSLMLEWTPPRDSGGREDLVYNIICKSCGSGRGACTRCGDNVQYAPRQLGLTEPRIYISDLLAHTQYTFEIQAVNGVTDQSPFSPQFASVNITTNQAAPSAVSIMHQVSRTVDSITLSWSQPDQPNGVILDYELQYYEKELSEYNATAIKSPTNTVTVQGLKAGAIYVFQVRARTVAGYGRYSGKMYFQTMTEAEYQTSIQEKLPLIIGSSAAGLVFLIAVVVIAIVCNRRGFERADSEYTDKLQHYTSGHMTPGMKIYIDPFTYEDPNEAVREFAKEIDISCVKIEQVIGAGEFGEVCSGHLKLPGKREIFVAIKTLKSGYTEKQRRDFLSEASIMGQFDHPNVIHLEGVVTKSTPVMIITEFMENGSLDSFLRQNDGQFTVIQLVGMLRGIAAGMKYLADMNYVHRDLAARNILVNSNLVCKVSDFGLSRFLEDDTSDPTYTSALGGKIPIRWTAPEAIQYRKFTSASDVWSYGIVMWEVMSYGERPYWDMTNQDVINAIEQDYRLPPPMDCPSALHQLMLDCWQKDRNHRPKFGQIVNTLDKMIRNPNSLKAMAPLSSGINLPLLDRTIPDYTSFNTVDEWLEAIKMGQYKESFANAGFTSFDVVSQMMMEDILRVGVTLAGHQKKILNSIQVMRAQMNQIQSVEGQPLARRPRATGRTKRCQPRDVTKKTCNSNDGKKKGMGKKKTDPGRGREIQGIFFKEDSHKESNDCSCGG
Sequence of RAC-beta serine/threonine-protein kinase (Homo sapiens) (P31751 whole entry): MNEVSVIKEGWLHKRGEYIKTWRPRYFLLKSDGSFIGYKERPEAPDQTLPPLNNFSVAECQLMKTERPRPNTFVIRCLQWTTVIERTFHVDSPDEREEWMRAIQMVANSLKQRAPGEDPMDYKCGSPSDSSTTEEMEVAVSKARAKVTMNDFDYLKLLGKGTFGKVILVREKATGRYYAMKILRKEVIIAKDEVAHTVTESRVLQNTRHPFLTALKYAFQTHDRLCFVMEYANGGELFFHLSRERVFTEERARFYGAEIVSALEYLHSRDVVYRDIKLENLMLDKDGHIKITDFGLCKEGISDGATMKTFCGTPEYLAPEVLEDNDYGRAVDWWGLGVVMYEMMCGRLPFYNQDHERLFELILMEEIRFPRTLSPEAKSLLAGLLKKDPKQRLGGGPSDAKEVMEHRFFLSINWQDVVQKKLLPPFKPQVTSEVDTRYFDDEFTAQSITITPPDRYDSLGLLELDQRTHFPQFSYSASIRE
Sequence of Glycogen synthase kinase-3 beta (Homo sapiens) (P49841 whole entry, looked up): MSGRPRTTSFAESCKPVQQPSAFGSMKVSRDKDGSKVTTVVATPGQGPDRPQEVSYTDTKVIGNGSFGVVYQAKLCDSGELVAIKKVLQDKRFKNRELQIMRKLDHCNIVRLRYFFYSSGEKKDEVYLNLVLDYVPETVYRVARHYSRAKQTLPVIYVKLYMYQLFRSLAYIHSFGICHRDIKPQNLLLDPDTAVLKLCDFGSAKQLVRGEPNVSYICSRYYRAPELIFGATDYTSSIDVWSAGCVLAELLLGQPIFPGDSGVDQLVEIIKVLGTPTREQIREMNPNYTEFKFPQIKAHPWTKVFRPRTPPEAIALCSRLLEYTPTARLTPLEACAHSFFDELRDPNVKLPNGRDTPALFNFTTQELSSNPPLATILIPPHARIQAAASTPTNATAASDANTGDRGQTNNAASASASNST
Sequence of Receptor-type tyrosine-protein kinase FLT3 (Homo sapiens) (P36888 whole entry): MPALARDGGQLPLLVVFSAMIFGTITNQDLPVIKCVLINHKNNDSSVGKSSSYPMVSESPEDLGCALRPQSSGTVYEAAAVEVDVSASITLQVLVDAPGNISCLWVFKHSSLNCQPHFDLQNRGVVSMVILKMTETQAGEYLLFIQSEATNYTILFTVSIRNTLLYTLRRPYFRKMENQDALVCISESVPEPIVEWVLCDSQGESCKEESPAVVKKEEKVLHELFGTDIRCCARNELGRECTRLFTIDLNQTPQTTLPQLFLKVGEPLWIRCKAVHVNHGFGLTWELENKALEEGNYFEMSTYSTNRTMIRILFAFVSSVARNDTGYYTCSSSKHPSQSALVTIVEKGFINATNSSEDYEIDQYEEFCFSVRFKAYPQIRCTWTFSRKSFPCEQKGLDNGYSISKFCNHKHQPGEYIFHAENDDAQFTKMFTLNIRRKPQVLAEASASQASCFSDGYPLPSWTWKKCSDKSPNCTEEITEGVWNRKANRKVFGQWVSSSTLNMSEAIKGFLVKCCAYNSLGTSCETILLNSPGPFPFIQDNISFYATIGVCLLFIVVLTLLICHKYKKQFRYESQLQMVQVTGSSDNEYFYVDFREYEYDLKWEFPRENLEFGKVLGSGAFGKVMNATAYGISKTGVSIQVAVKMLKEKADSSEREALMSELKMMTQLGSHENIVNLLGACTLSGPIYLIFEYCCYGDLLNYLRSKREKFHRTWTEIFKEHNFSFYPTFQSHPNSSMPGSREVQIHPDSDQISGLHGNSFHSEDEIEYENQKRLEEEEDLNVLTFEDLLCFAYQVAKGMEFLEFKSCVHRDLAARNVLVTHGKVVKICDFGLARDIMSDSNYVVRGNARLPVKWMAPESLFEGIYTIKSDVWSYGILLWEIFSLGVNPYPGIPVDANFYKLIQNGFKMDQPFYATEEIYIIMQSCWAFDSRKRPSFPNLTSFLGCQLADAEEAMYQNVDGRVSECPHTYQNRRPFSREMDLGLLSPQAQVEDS
Sequence of Tyrosine-protein kinase CSK (Homo sapiens) (P41240 2-450 limits assumed): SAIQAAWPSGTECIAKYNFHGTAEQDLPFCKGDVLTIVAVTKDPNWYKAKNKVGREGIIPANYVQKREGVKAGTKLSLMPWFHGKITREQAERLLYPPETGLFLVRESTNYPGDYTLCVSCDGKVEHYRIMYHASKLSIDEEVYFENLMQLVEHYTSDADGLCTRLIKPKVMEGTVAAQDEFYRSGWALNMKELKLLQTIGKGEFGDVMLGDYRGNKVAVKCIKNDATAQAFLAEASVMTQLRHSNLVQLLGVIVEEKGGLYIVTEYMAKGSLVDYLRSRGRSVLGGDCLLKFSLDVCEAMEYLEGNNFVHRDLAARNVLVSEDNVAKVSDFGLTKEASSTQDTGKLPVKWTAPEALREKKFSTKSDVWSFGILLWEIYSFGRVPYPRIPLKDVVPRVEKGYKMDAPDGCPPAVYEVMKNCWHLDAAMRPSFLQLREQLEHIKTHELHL
Sequence of RAC-gamma serine/threonine-protein kinase (Homo sapiens) (Q9Y243 whole entry): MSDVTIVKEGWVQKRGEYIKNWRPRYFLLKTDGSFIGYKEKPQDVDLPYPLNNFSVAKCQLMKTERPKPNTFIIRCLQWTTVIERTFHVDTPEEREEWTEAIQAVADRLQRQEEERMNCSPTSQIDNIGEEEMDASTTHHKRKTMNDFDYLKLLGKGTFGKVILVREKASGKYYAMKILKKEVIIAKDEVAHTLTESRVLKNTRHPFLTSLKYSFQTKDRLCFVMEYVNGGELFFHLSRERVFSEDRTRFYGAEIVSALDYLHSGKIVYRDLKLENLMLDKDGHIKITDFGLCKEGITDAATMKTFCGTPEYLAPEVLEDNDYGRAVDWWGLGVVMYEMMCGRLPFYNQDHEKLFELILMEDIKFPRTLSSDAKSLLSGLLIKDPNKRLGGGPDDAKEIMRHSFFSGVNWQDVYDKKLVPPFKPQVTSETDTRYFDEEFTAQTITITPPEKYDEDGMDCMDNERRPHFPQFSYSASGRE
Sequence of Dual specificity mitogen-activated protein kinase kinase 1 (Homo sapiens) (Q02750 whole entry): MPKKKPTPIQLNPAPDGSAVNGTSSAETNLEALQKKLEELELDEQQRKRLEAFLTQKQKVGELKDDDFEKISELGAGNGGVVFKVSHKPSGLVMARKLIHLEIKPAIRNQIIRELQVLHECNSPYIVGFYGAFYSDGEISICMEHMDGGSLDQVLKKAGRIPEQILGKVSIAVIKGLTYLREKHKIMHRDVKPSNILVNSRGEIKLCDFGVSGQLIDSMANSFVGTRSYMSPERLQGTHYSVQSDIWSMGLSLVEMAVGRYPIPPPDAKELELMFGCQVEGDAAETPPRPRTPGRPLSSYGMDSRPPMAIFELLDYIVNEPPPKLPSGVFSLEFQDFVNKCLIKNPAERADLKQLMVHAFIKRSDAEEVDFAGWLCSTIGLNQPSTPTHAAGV
Sequence of Aurora kinase B (Homo sapiens, UniProt Q96GD4, E161T) (Q96GD4 whole entry E161T): as the sequence (Q96GD4 whole entry) above, with E161T counted along it

IC50 (Aurora kinase A [1]): 680 nM
Compound: Cc1cccc(Nc2ncc(F)c(Nc3cccc(C)c3)n2)c1

Compound: CCN1CCN(C(=O)Cc2ccc(Nc3ncc(F)c(Nc4ccc(C(=O)Nc5ccccc5Cl)cc4)n3)cc2)CC1
IC50 (Aurora kinase B [2]): > 27000 nM
IC50 (Aurora kinase A [3]): 2000 nM
IC50 (Aurora kinase B [4]): 55 nM
IC50 (Aurora kinase B [5]): 3400 nM
IC50 [6]: > 16000 nM
IC50 (Aurora kinase A [1]): 3.4 nM
IC50 (HCT-116): 190 nM
IC50 (Aurora kinase A [7]): 2500 nM
IC50 (HT-29): 2900 nM
IC50 (Aurora kinase B [8]): > 50000 nM

IC50 (Aurora kinase A [1]): 67 nM
Compound: Cc1ccccc1Nc1nc(Nc2ccc(O)cc2)ncc1F

IC50 (Aurora kinase A [1]): 160 nM
Compound: NC(=O)c1ccc(Nc2nc(Nc3ccc(O)cc3)ncc2F)cc1

IC50 (Aurora kinase A [1]): > 17000 nM
Compound: Oc1ccc(Nc2cc(Cl)nc(Nc3ccc(O)cc3)n2)cc1

IC50 (Aurora kinase A [1]): 51 nM
Compound: CC(C)NC(=O)c1ccc(Nc2nc(Nc3ccc(O)cc3)ncc2F)cc1

IC50 (Aurora kinase A [1]): 50 nM
Compound: Cc1cccc(NC(=O)c2ccc(Nc3nc(Nc4ccc(O)cc4)ncc3F)cc2)c1

IC50 (Aurora kinase A [1]): 18 nM
Compound: O=C(Nc1ccc(Nc2nc(Nc3ccc(O)cc3)ncc2F)cc1)c1ccccc1

IC50 (Aurora kinase A [1]): 8 nM
Compound: Oc1ccc(Nc2ncc(Cl)c(Nc3ccc(O)cc3)n2)cc1

Activity [9]: 40%
Activity [10]: 64%
Activity [11]: 88%
Activity [12]: 60%
Activity [13]: 7%
Activity [14]: 90%
Activity [15]: 76%
IC50 (Aurora kinase B [2]): > 30000 nM
Activity [16]: 44%
Activity [17]: 54%
Activity [18]: 54%
Activity [19]: 111%
Activity [20]: 103%
Activity [21]: 100%
IC50 (Aurora kinase B [5]): 1900 nM
Activity [22]: 57%
Activity [23]: 57%
Activity (Homo sapiens): 87%
IC50 [6]: 3200 nM
IC50 (Aurora kinase A [1]): 10 nM
Activity [24]: 6%
Activity [25]: 66%
IC50 (HCT-116): 870 nM
Activity [26]: 100%
IC50 (Aurora kinase A [7]): 5000 nM
Activity [27]: 76%
Activity [28]: 1%
Activity [29]: 31%
Activity [30]: 25%
IC50 (HT-29): 17000 nM
Activity [31]: 102%
Activity [32]: 96%
Activity [33]: 42%
Activity [34]: 104%
Activity [35]: 103%
Activity [36]: 91%
Activity [37]: 82%
IC50 (Aurora kinase B [8]): > 25000 nM
Compound: O=C(Nc1ccccc1Cl)c1ccc(Nc2nc(Nc3ccc(O)cc3)ncc2F)cc1

IC50 (Aurora kinase A [1]): 49 nM
Compound: CCCNC(=O)c1ccc(Nc2nc(Nc3ccc(O)cc3)ncc2F)cc1

IC50 (Aurora kinase A [1]): 34 nM
Compound: Cc1cnc(Nc2ccc(O)cc2)nc1Nc1ccc(O)cc1

IC50 (Aurora kinase A [1]): 150 nM
Compound: CCc1cnc(Nc2ccc(O)cc2)nc1Nc1ccc(O)cc1

IC50 (Aurora kinase A [1]): 200 nM
Compound: Fc1ccc(Nc2ncc(F)c(Nc3ccc(F)cc3)n2)cc1

IC50 (Aurora kinase B [2]): > 30000 nM
IC50 (Aurora kinase B [5]): 1400 nM
IC50 (HCT-116): 850 nM
IC50 (HT-29): 7200 nM
IC50 (Aurora kinase B [8]): > 12000 nM
Compound: O=C(Nc1ccc(Nc2nc(Nc3ccc(O)cc3)ncc2F)cc1)c1ccccc1Cl

IC50 (Aurora kinase A [1]): 25 nM
Compound: O=C(Nc1ccc(F)cc1)c1ccc(Nc2nc(Nc3ccc(O)cc3)ncc2F)cc1

IC50 (Aurora kinase A [1]): 28 nM
Compound: O=C(Nc1ccccc1O)c1ccc(Nc2nc(Nc3ccc(O)cc3)ncc2F)cc1

IC50 (Aurora kinase A [1]): 78 nM
Compound: COc1ccccc1NC(=O)c1ccc(Nc2nc(Nc3ccc(O)cc3)ncc2F)cc1

IC50 (Aurora kinase A [1]): 20 nM
Compound: COc1ccccc1Nc1nc(Nc2ccc(O)cc2)ncc1F

IC50 (Aurora kinase A [1]): 75 nM
Compound: Cc1ccc(Nc2nc(Nc3ccc(O)cc3)ncc2F)cc1

IC50 (Aurora kinase A [1]): 78 nM
Compound: COc1ccc(Nc2nc(Nc3ccc(O)cc3)ncc2F)cc1

IC50 (Aurora kinase A [1]): 490 nM
Compound: Oc1ccc(Nc2ccnc(Nc3ccc(O)cc3)n2)cc1

IC50 (Aurora kinase A [1]): 14 nM
Compound: COc1ccc(NC(=O)c2ccc(Nc3nc(Nc4ccc(O)cc4)ncc3F)cc2)cc1
